Data on 21 molecules can be found in ChEMBL document CHEMBL1157000, “Aminofurazans as potent inhibitors of AKT kinase” (Bioorg Med Chem Lett, 2009).

By IC50 is commonly meant the point on the concentration scale where inhibition reaches its midpoint. The low end stands for greater potency, the high end for weaker potency. By Ki is commonly meant a dissociation constant, usually derived from enzyme kinetics or from competition with a known ligand. A higher Ki goes with lower affinity.

Bounds are passed on as bounds.

The subject of one assay is HFF. The assay is described as follows: Antiproliferative activity against human HFF cells. The assay is classed as functional, cell-based. Put shortly: (§1)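 Cell proliferation inhibition in tumour lines (BT474, LNCaP) and non-tumour HFF cells; values are the mean of at least two experiments.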
In the next assay the test system is BT-474. The assay is described as follows: Antiproliferative activity against human BT474 cells. The assay is classed as functional, cell-based. Put shortly: as §1
Assay [1] deals with RAC-alpha serine/threonine-protein kinase (Homo sapiens, UniProt P31749). The experiment in a line: Inhibition of AKT.
Chain of RAC-alpha serine/threonine-protein kinase (P31749 whole entry): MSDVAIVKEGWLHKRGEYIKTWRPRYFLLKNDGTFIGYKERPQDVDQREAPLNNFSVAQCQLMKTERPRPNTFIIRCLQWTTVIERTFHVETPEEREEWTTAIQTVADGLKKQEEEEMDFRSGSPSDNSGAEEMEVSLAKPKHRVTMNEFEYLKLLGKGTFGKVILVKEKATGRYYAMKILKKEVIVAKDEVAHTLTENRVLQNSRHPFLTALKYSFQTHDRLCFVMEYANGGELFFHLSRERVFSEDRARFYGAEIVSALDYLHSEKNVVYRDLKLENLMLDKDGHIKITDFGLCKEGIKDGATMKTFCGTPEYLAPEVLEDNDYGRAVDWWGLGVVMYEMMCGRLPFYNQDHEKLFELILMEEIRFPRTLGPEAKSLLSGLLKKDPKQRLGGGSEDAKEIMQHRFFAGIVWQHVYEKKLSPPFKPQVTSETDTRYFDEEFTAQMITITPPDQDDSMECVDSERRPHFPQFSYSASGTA
In the next assay the test system is LNCaP. The assay is described as follows: Antiproliferative activity against human LNCAP cells. It is filed as functional, cell-based. Put shortly: as §1
The test system of another assay is Mus musculus. The experiment in a line: Inhibition of GSK3B phosphorylation in human BT474 cells xenografted in ip dosed mouse. The settings on record: BT-474. The assay is classed as functional, organism-based. Put shortly:
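Mice bearing BT474 xenografts were dosed ip at […], 12.5 or 25 mg/kg, with a vehicle control group. GSK3b phosphorylation in the tumours was the read-out.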
For orientation: Xenograft models place foreign cells or tissue in a host animal.

Assay [2] has as its target RAC-gamma serine/threonine-protein kinase (Homo sapiens, UniProt Q9Y243). The experiment in a line: Inhibition of AKT3.

Chain of RAC-gamma serine/threonine-protein kinase (Q9Y243 whole entry): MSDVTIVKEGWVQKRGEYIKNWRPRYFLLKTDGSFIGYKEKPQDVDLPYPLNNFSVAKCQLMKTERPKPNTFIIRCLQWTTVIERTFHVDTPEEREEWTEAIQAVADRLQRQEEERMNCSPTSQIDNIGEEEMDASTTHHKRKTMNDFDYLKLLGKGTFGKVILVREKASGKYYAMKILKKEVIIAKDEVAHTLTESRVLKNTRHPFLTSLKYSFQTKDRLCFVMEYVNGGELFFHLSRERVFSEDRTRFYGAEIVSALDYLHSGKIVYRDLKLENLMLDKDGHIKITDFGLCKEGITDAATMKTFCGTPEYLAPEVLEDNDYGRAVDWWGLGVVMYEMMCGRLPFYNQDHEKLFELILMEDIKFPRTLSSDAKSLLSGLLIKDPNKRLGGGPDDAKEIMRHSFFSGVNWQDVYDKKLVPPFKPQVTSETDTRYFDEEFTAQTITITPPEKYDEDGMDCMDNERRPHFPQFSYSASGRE

On to `CCn1c(-c2nonc2N)nc2c(C#CC(C)(C)O)nc(OC[C@@H](N)Cc3ccccc3)cc21`, for which the half-maximal inhibitory concentration (IC50) in the assay on HFF was 7000 nM; with BT-474 it was 1500 nM; in assay [1] it was 3 nM; in the assay with LNCaP, 101 nM.

As for `CCn1c(-c2nonc2N)nc2c(C#CC(C)(C)O)nc(O[C@@H](CN)c3ccccc3)cc21`, the IC50 in the assay with HFF was 519 nM; in the assay with BT-474, 35 nM; in assay [1] it was 1 nM; with LNCaP it was 27 nM; in assay [2] it was 1 nM. Also, the inhibition entry with Mus musculus was “Dose-dependent effect”. This molecule had a Ki in assay [1] of 0.4 nM.

Consider `CCn1c(-c2nonc2N)nc2c(C#CC(C)(C)O)nc(CCCN)cc21`, for which the IC50 came out at 23000 nM in the assay on HFF; 3520 nM in the assay on BT-474; 3 nM in assay [1]; 4720 nM in the assay on LNCaP; 30 nM in assay [2].

Regarding `CCn1c(-c2nonc2N)nc2c(C#CC(C)(C)O)nc(O[C@@H](CCN)c3ccccc3)cc21`, the IC50 with HFF was found to be 11000 nM; in the assay on BT-474, 1 nM; in assay [1], 2 nM; in the assay with LNCaP, 5 nM. In assay [1], this molecule came in with an inhibitory constant (Ki) of 0.2 nM.

Turning to `CCn1c(-c2nonc2N)nc2c(C#CC(C)(C)O)nc(O[C@H](CN)c3ccccc3)cc21`, the concentration for half-maximal inhibition (IC50) in the assay with HFF is 20000 nM; with BT-474, 124 nM; in assay [1], 3 nM; with LNCaP it was 68 nM. In assay [1], this molecule gave a Ki of 3 nM.

Consider `CCn1c(-c2nonc2N)nc2c(C#CC(C)(C)O)nc(OC[C@H](N)c3ccccc3)cc21` [GSK-943949A], for which the 50% inhibitory concentration (IC50) in the assay with HFF was determined as 5000 nM; with BT-474, 2100 nM; in assay [1] it was 3 nM; with LNCaP, 124 nM; in assay [2], 17 nM.

As to `CCn1c(-c2nonc2N)nc2c(C#CC(C)(C)O)nc(CN3CCCC3)cc21` [GSK-1000163A], the IC50 in the assay with HFF came to 30000 nM; in the assay with BT-474, 1250 nM; in assay [1] it was 6 nM; in the assay with LNCaP, 313 nM; in assay [2], 22 nM.

Regarding `CCn1c(-c2nonc2N)nc2c(C#CC(C)(C)O)nc(OC[C@@H](N)c3ccccc3)cc21` [GSK-938890A], the half-inhibitory concentration (IC50) in the assay on HFF came to 20000 nM; in the assay with BT-474 it was 3440 nM; in assay [1] it was 5 nM; with LNCaP, 176 nM; in assay [2] it was 49 nM.

In the case of `CCn1c(-c2nonc2N)nc2c(C#CC(C)(C)O)nc(OCCNC)cc21`, the IC50 with HFF was determined as 17000 nM; in the assay with BT-474 it was 3190 nM; in assay [1] it was 12 nM; in the assay on LNCaP, 896 nM.

With `CCn1c(-c2nonc2N)nc2c(C#CC(C)(C)O)nc(OC[C@@H](C)N)cc21`, the IC50 in the assay on HFF is 17000 nM; in the assay with BT-474 it was 860 nM; in assay [1], 8 nM; with LNCaP, 220 nM.

As to `CCn1c(-c2nonc2N)nc2c(C#CC(C)(C)O)nc(OCCN)cc21`, the IC50 worked out at 5000 nM with HFF; 1080 nM in the assay on BT-474; 5 nM in assay [1]; 497 nM in the assay on LNCaP; 43 nM in assay [2]. In assay [1], this molecule came in with a Ki of 6 nM.

For `CCn1c(-c2nonc2N)nc2c(C#CC(C)(C)O)nc(O[C@H](CCN)c3ccccc3)cc21`, the IC50 in the assay with HFF is 29000 nM; in the assay with BT-474, 224 nM; in assay [1], 4 nM; in the assay with LNCaP, 85 nM; in assay [2], 65 nM. The Ki in assay [1] was 1.9 nM.

As to `CCn1c(-c2nonc2N)nc2c(C#CC(C)(C)O)nc(CCN)cc21`, the IC50 in the assay with HFF was found to be 24000 nM; in the assay on BT-474, 1090 nM; in assay [1] it was 4 nM; in the assay on LNCaP, 2020 nM.

As to `CCn1c(-c2nonc2N)nc2c(C#CC(C)(C)O)nc(CN)cc21`, the IC50 is 24000 nM with HFF, 806 nM with BT-474, 6 nM in assay [1] and 296 nM in the assay with LNCaP.

With `CCn1c(-c2nonc2N)nc2c(C#CC(C)(C)O)nc(OCCCN)cc21`, the IC50 was 30000 nM with HFF, 7120 nM in the assay with BT-474, 16 nM in assay [1] and 3180 nM with LNCaP. This molecule returned a Ki in assay [1] of 115 nM.

As for `CCn1c(-c2nonc2N)nc2c(C#CC(C)(C)O)nc(OCCCCN)cc21`, the half-maximal inhibitory concentration (IC50) in the assay with HFF was determined as 30000 nM; in the assay on BT-474, 20000 nM; in assay [1], 63 nM; in the assay with LNCaP, 6160 nM.

Take `CCn1c(-c2nonc2N)nc2c(C#CC(C)(C)O)nc(CN(C)C)cc21`: the IC50 was 30000 nM in the assay on HFF, 357 nM with BT-474, 2 nM in assay [1] and 114 nM with LNCaP.

Consider `CCn1c(-c2nonc2N)nc2c(C#CC(C)(C)O)nc(OC[C@H](N)Cc3ccccc3)cc21`, for which the IC50 came to 8000 nM in the assay on HFF; 742 nM in the assay with BT-474; 0.6 nM in assay [1]; 20 nM in the assay with LNCaP; 3 nM in assay [2]. In assay [1], this molecule returned an inhibitory constant (Ki) of 0.2 nM.

`CCn1c(-c2nonc2N)nc2c(C#CC(C)(C)O)nc(CNC)cc21`: the IC50 was found to be 5900 nM with HFF, 439 nM with BT-474, 3 nM in assay [1] and 201 nM in the assay with LNCaP.

Regarding `CCn1c(-c2nonc2N)nc2c(C#CC(C)(C)O)ncc(OC[C@H]3CCCNC3)c21` [GSK-690693], the figures for the IC50 with HFF, in the assay on BT-474 and in the assay on LNCaP were more than 23000 nM, 69 nM and 21 nM, respectively.

As to `CCn1c(-c2nonc2N)nc2c(C#CC(C)(C)O)nc(OC[C@H](C)N)cc21`, the concentration for half-maximal inhibition (IC50) with HFF came to 28000 nM; with BT-474, 4860 nM; in assay [1] it was 13 nM; with LNCaP, 560 nM.
